Source: ChEMBL document CHEMBL4138242, “Synthesis and antibacterial evaluation of novel cationic chalcone derivatives possessing broad spectrum antibacterial activity” (Eur J Med Chem, 2018)

Key:
[1] = system: Staphylococcus aureus; assay: Antibacterial activity against Staphylococcus aureus ATCC 29213 after 16 to 20 hrs by broth microdilution method; format: functional
Summary of the method: (§1)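 Broth microdilution per CLSI. Bacteria grown 4-6 h (about 10⁸ CFU/mL), then diluted to about 10⁶ CFU/mL. Medium: Mueller-Hinton broth, except Luria-Bertani broth for E. coli. Compounds in sterile water, twofold series 256-0.5 µg/mL, mixed 1:1 with inoculum, 37 °C for 16-20 h. MIC is the lowest concentration without visible growth. Duplicate wells; experiment repeated at least twice.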

[2] = system: Enterococcus faecalis; assay: Antibacterial activity against Enterococcus faecalis ATCC 29212 after 16 to 20 hrs by broth microdilution method; format: functional; summary of the method: as §1
[3] = system: Escherichia coli; assay: Antibacterial activity against Escherichia coli ATCC 25922 after 16 to 20 hrs by broth microdilution method; format: functional; summary of the method: as §1
[4] = system: Salmonella enterica; assay: Antibacterial activity against Salmonella enterica ATCC 13076 after 16 to 20 hrs by broth microdilution method; format: functional; summary of the method: as §1
[5] = Hemolytic activity in sheep RBC after 1 hr; format: ADME, cell-based, Ovis aries, Erythrocyte; conditions: sheep red blood cells (erythrocytes)
Summary of the method: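 Sheep red blood cells (150 µL suspension) mixed with 50 µL of compound dilutions (5120-10 µg/mL), 1 h at 37 °C, then centrifuged. Supernatant read at 540 nm. Percent hemolysis calculated relative to RBC-only control (0%) and 0.1% Triton X-100 (100%).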

[6] = system: Staphylococcus aureus; assay: Antibacterial activity against methicillin-resistant Staphylococcus aureus clinical isolate 1105183 cono7 after 16 to 20 hrs by broth microdilution method; format: functional
Summary of the method: (§2)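 CLSI broth microdilution in Mueller-Hinton broth. A 4-6 h culture was diluted to about 10⁶ CFU/mL and mixed 1:1 with compound dilutions prepared at 256 to 0.5 µg/mL from aqueous stocks. Plates were incubated at 37 °C for 16-20 h and read visually for MIC. Each concentration was run in duplicate, and the experiment was repeated at least twice. Vancomycin and meropenem were comparators.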

[7] = system: Staphylococcus aureus; assay: Antibacterial activity against methicillin-resistant Staphylococcus aureus clinical isolate 20130911034sau after 16 to 20 hrs by broth microdilution method; format: functional; summary of the method: as §2
[8] = system: Staphylococcus aureus; assay: Antibacterial activity against methicillin-resistant Staphylococcus aureus clinical isolate 0831010 after 16 to 20 hrs by broth microdilution method; format: functional; summary of the method: as §2
[9] = system: Staphylococcus aureus; assay: Antibacterial activity against methicillin-resistant Staphylococcus aureus clinical isolate 1104060 after 16 to 20 hrs by broth microdilution method; format: functional; summary of the method: as §2
[10] = system: Staphylococcus aureus; assay: Antibacterial activity against methicillin-resistant Staphylococcus aureus clinical isolate 20131012632sau after 16 to 20 hrs by broth microdilution method; format: functional; summary of the method: as §2
[11] = system: Staphylococcus aureus; assay: Antibacterial activity against methicillin-resistant Staphylococcus aureus clinical isolate 1207007 after 16 to 20 hrs by broth microdilution method; format: functional; summary of the method: as §2
[12] = system: Staphylococcus aureus; assay: Antibacterial activity against methicillin-resistant Staphylococcus aureus clinical isolate 1-may after 16 to 20 hrs by broth microdilution method; format: functional; summary of the method: as §2
[13] = system: Staphylococcus aureus; assay: Antibacterial activity against methicillin-resistant Staphylococcus aureus clinical isolate 0906202 after 16 to 20 hrs by broth microdilution method; format: functional; summary of the method: as §2
[14] = system: Staphylococcus aureus; assay: Antibacterial activity against methicillin-resistant Staphylococcus aureus clinical isolate 1208143 after 16 to 20 hrs by broth microdilution method; format: functional; summary of the method: as §2
[15] = system: Klebsiella pneumoniae; assay: Antibacterial activity against drug-resistant carbapenemase producing Klebsiella pneumoniae clinical isolate KP-14-8 after 16 to 20 hrs by broth microdilution method; format: functional; summary of the method: as §2
[16] = system: Klebsiella pneumoniae; assay: Antibacterial activity against drug-resistant carbapenemase producing Klebsiella pneumoniae clinical isolate KP-13-45 after 16 to 20 hrs by broth microdilution method; format: functional; summary of the method: as §2
[17] = system: Klebsiella pneumoniae; assay: Antibacterial activity against drug-resistant carbapenemase producing Klebsiella pneumoniae clinical isolate KP-14-3 after 16 to 20 hrs by broth microdilution method; format: functional; summary of the method: as §2
[18] = system: Klebsiella pneumoniae; assay: Antibacterial activity against drug-resistant carbapenemase producing Klebsiella pneumoniae clinical isolate KP-14-1 after 16 to 20 hrs by broth microdilution method; format: functional; summary of the method: as §2
[19] = system: Klebsiella pneumoniae; assay: Antibacterial activity against drug-resistant carbapenemase producing Klebsiella pneumoniae clinical isolate KP-14-4 after 16 to 20 hrs by broth microdilution method; format: functional; summary of the method: as §2
[20] = system: Klebsiella pneumoniae; assay: Antibacterial activity against drug-resistant carbapenemase producing Klebsiella pneumoniae clinical isolate KP-13-54 after 16 to 20 hrs by broth microdilution method; format: functional; summary of the method: as §2
[21] = system: Klebsiella pneumoniae; assay: Antibacterial activity against drug-resistant carbapenemase producing Klebsiella pneumoniae clinical isolate KP-14-2 after 16 to 20 hrs by broth microdilution method; format: functional; summary of the method: as §2
[22] = system: Klebsiella pneumoniae; assay: Antibacterial activity against drug-resistant carbapenemase producing Klebsiella pneumoniae clinical isolate EC-13-23 after 16 to 20 hrs by broth microdilution method; format: functional; summary of the method: as §2
[23] = system: Klebsiella pneumoniae; assay: Antibacterial activity against drug-resistant carbapenemase producing Klebsiella pneumoniae clinical isolate KP-14-5 after 16 to 20 hrs by broth microdilution method; format: functional; summary of the method: as §2
[24] = system: Klebsiella pneumoniae; assay: Antibacterial activity against drug-resistant carbapenemase producing Klebsiella pneumoniae clinical isolate KP-13-55 after 16 to 20 hrs by broth microdilution method; format: functional; summary of the method: as §2
[25] = system: Klebsiella pneumoniae; assay: Antibacterial activity against drug-resistant carbapenemase producing Klebsiella pneumoniae clinical isolate KP-14-45 after 16 to 20 hrs by broth microdilution method; format: functional; summary of the method: as §2
[26] = system: Klebsiella pneumoniae; assay: Antibacterial activity against drug-resistant carbapenemase producing Klebsiella pneumoniae clinical isolate KP-14-18 after 16 to 20 hrs by broth microdilution method; format: functional; summary of the method: as §2
[27] = system: Escherichia coli; assay: Antibacterial activity against drug-resistant NDM1 producing Escherichia coli clinical isolate EC-13-49 after 16 to 20 hrs by broth microdilution method; format: functional; summary of the method: as §2
[28] = system: Escherichia coli; assay: Antibacterial activity against drug-resistant NDM1 producing Escherichia coli clinical isolate Ecl-14-58 after 16 to 20 hrs by broth microdilution method; format: functional; summary of the method: as §2
[29] = system: Escherichia coli; assay: Antibacterial activity against drug-resistant NDM1 producing Escherichia coli clinical isolate KP-13-58 after 16 to 20 hrs by broth microdilution method; format: functional; summary of the method: as §2
[30] = system: Escherichia coli; assay: Antibacterial activity against drug-resistant NDM1 producing Escherichia coli clinical isolate Ecl-13-62 after 16 to 20 hrs by broth microdilution method; format: functional; summary of the method: as §2
[31] = system: Escherichia coli; assay: Antibacterial activity against drug-resistant NDM1 producing Escherichia coli clinical isolate EC-14-54 after 16 to 20 hrs by broth microdilution method; format: functional; summary of the method: as §2
[32] = system: Escherichia coli; assay: Antibacterial activity against drug-resistant NDM1 producing Escherichia coli clinical isolate Ecl-14-59 after 16 to 20 hrs by broth microdilution method; format: functional; summary of the method: as §2
[33] = system: Escherichia coli; assay: Antibacterial activity against drug-resistant NDM1 producing Escherichia coli clinical isolate EA-14-61 after 16 to 20 hrs by broth microdilution method; format: functional; summary of the method: as §2
[34] = system: Escherichia coli; assay: Antibacterial activity against drug-resistant NDM1 producing Escherichia coli clinical isolate Ecl-14-56 after 16 to 20 hrs by broth microdilution method; format: functional; summary of the method: as §2
[35] = system: Escherichia coli; assay: Antibacterial activity against drug-resistant NDM1 producing Escherichia coli clinical isolate 1460 after 16 to 20 hrs by broth microdilution method; format: functional; summary of the method: as §2
[36] = system: Escherichia coli; assay: Antibacterial activity against drug-resistant NDM1 producing Escherichia coli clinical isolate SM-15-84 after 16 to 20 hrs by broth microdilution method; format: functional; summary of the method: as §2
[37] = system: Escherichia coli; assay: Antibacterial activity against drug-resistant NDM1 producing Escherichia coli clinical isolate CF-15-61 after 16 to 20 hrs by broth microdilution method; format: functional; summary of the method: as §2
[38] = system: Escherichia coli; assay: Antibacterial activity against drug-resistant NDM1 producing Escherichia coli clinical isolate CF-13-61 after 16 to 20 hrs by broth microdilution method; format: functional; summary of the method: as §2

CCCCCCCC[N+](C)(C)CC(=O)Nc1ccc(C(=O)/C=C/c2ccco2)cc1.[Cl-]
137 µg/mL: HC50 at 1 h [5]
32 mg/L: MIC [9] | MIC [16] | MIC [17] | MIC [18] | MIC [24] | MIC [25] | MIC [26] | MIC [31] | MIC [36]
64 mg/L: MIC [38]
2 mg/L: MIC [7] | MIC [8] | MIC [11] | MIC [14] | MIC [21]
4 mg/L: MIC [2] | MIC [3] | MIC [6] | MIC [12] | MIC [29]
1 mg/L: MIC [1]
8 mg/L: MIC [10] | MIC [22] | MIC [30]
16 mg/L: MIC [4] | MIC [13] | MIC [15] | MIC [19] | MIC [20] | MIC [23] | MIC [27] | MIC [28] | MIC [32] | MIC [33] | MIC [34] | MIC [35] | MIC [37]

CCCCCCCC[N+](C)(C)CC(=O)Nc1ccc(C(=O)/C=C/c2cccs2)cc1.[Cl-]
1 mg/L: MIC [2] | MIC [6] | MIC [7] | MIC [11] | MIC [13]
16 mg/L: MIC [9] | MIC [24] | MIC [25] | MIC [26]
4 mg/L: MIC [3] | MIC [10] | MIC [27] | MIC [31] | MIC [36]
8 mg/L: MIC [4] | MIC [15] | MIC [16] | MIC [17] | MIC [18] | MIC [19] | MIC [20] | MIC [22] | MIC [23] | MIC [28] | MIC [30] | MIC [32] | MIC [33] | MIC [34] | MIC [37] | MIC [38]
2 mg/L: MIC [12] | MIC [14] | MIC [21] | MIC [29] | MIC [35]
0.5 mg/L: MIC [1] | MIC [8]
133 µg/mL: HC50 at 1 h [5]
